# Assay results taken from article PMC9064169 (ACS chemical biology, 2021).
# Where a chain is given by its changes, count along the chain named. “Also recorded” adds a separate entry of the source. Where two headings read alike, the source gives them in different places.
# Experiments:
# [1] = molecular target: T1, Arg563Ala mutant Nurr1 LBD (Homo sapiens, UniProt P43354, R563A); experiment: MST binding to Arg563Ala mutant Nurr1 LBD
# T1 sequence (P43354 360-595 R563A limits assumed): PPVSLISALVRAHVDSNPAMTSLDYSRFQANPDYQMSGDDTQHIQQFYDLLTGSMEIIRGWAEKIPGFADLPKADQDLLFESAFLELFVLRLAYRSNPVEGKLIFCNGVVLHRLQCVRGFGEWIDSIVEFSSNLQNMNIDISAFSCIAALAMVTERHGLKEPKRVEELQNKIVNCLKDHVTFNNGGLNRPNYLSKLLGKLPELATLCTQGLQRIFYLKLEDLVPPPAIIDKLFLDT
# [2] = molecular target: His516Ala mutant Nurr1 LBD (Homo sapiens, UniProt P43354, H516A); experiment: MST binding to His516Ala mutant Nurr1 LBD
# [3] = molecular target: T2, Arg563Ala His516Ala double mutant Nurr1 LBD (Homo sapiens, UniProt P43354, H516A/R563A); experiment: MST binding to Arg563Ala/His516Ala double mutant Nurr1 LBD
# T2 sequence (P43354 360-595 H516A/R563A limits assumed): T1 sequence (P43354 360-595 R563A limits assumed) with H157A
# [4] = molecular target: endogenous full-length Nurr1 (Mus musculus, UniProt Q06219); experiment: qPCR of Nurr1 target gene transcripts; format: cell-based; details: 24 h
# Summary of the method: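 Mouse MN9D cells treated with test compound at 10 μM, or over a concentration series, for 24 h. Vehicle was DMSO. mRNA was isolated and Th and Vmat2 transcripts were measured by qPCR. Values were normalized to housekeeping gene Hprt and expressed as fold-change over DMSO-treated cells. Values are from three or more independent measurements ± SD.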
# MN9D cells = experiment: Cytotoxicity / viability in MN9D cells; format: cell-based; details: 24 h treatment
# [5] = molecular target: Nurr1 ligand binding domain (LBD) (Homo sapiens, UniProt P43354); experiment: Microscale thermophoresis
# Summary of the method: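 KD for the Nurr1 LBD measured by microscale thermophoresis, with 0.1% of the surfactant Pluronic F127 present. To exclude non-specific binding by aggregates, the assay was repeated at increasing Pluronic F127 concentrations. Values are from three or more independent measurements ± SD.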
# [6] = molecular target: full-length Nurr1 (NBRE response element) (Homo sapiens, UniProt P43354); experiment: Luciferase reporter assay, full-length receptor on NBRE response element; format: cell-based
# LBD of RXRα = molecular target: T3, LBD of RXRα (Homo sapiens, UniProt P19793); experiment: Binding to the LBD of RXRα
# T3 sequence (P19793 227-458 limits assumed): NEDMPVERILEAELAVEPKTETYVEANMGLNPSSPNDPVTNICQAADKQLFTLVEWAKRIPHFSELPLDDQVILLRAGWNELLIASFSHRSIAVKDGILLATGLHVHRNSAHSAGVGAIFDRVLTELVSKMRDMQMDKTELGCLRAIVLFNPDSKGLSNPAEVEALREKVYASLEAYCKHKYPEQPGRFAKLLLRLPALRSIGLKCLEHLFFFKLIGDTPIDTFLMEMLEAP
# [7] = Chemical stability in solution; format: physicochemical; details: observed during data acquisition; see references 26-28
# zebrafish = details: cited from earlier work
# [8] = cited from earlier work
# [9] = MN9D cells, 10 μM, normalized to Hprt
# endogenous full-length Nurr1, sequence (Q06219 whole entry): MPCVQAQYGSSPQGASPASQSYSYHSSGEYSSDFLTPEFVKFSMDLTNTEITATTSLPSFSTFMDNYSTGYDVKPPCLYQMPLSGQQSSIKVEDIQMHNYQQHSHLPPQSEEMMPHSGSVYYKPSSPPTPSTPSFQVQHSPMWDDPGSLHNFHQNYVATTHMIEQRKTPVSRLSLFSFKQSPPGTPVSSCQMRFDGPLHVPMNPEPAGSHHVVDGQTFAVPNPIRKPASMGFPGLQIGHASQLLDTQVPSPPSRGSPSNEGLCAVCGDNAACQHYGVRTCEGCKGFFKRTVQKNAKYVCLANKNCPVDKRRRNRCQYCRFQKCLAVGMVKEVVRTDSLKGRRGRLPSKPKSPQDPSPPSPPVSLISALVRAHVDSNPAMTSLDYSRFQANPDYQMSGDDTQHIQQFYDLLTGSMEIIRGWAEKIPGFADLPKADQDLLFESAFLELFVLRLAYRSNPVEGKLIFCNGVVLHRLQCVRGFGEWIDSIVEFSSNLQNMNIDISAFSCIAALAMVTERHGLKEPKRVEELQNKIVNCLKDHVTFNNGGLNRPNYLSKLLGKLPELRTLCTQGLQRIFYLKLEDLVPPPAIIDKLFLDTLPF
# Nurr1 ligand binding domain (LBD), sequence (P43354 360-595 limits assumed): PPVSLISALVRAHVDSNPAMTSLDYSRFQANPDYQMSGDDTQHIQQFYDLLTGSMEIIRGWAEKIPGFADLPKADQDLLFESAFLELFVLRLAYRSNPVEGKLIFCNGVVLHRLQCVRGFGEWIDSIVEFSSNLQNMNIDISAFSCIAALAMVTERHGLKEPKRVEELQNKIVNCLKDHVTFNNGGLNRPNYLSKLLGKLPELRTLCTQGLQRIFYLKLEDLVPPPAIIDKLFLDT
# His516Ala mutant Nurr1 LBD, sequence (P43354 360-595 H516A limits assumed): as the sequence (P43354 360-595 limits assumed) above, with H157A counted along it
# full-length Nurr1 (NBRE response element), sequence (P43354 whole entry, species assumed, the tested form may be a part): as the sequence (Q06219 whole entry) above, with S131T, S134G, D354E counted along it
smiles,measurement,setting,value
Brc1ccc2[nH]ccc2c1 [5-bromoindole],Binding to Arg563Ala mutant relative to wildtype,[1],eliminated
same,Binding affinity for His516Ala mutant relative to wildtype,[2],statistically unchanged
same,Binding to Arg563Ala/His516Ala double mutant relative to wildtype,[3],eliminated
same,"Th expression, fold-change relative to vehicle (DMSO)",[4]; [9],2.2 fold
same,"Vmat2 expression, fold-change relative to vehicle (DMSO)",[4]; [9],2.5 fold
same,Cytotoxicity in MN9D cells,MN9D cells,"somewhat toxic to cells under certain conditions (≥10 μM, 24 h)"
Clc1ccc2[nH]ccc2c1 [5-chloroindole],Effect of increasing surfactant concentration on affinity for the Nurr1 LBD,[5]; MST binding assay,only has a minor effect
same,Affinity for the Nurr1 LBD compared with reference ligands,[5]; in vitro and in luciferase reporter assays,comparable to DHI and amodiaquine
same,"Improvement of affinity relative to wildtype, Arg563Ala mutant",[1],~ 2 fold
same,"Improvement of affinity relative to wildtype, His516Ala mutant",[2],~ 2 fold
same,"Improvement of affinity relative to wildtype, double mutant",[3],~ 2 fold
same,"Vmat2 expression, fold-change relative to vehicle (DMSO)",[4]; [9],2.4 fold
same,Potency in MN9D cells compared with reference ligands,[4]; Th and Vmat2 expression,superior to that of DHI and amodiaquine
same,Cytotoxicity in MN9D cells,MN9D cells,non-cytotoxic; also recorded: not cytotoxic
same,"Activity of Nurr1 in luciferase reporter assay (full-length receptor, NBRE)",[6],stimulates the activity of Nurr1
same,Saturable binding to the LBD of RXRα,LBD of RXRα,does not exhibit saturable binding
same,Chemical stability in solution,[7],stable
Nc1ccc2cc[nH]c2c1 [6-aminoindole],Cytotoxicity in MN9D cells,MN9D cells,significant cytotoxicity
same,Chemical stability in solution,[7],autooxidation and polymerization in solution
Oc1ccc2cc[nH]c2c1 [6-hydroxyindole],Cytotoxicity in MN9D cells,MN9D cells,significant cytotoxicity
same,Chemical stability in solution,[7],autooxidation and polymerization in solution
"Oc1cc2cc[nH]c2cc1O [DHI, 5,6-dihydroxyindole]",Expression of th and vmat2 in zebrafish,zebrafish,stimulates the expression of th and vmat2
same,Chemical stability in solution,[8],readily auto-oxidizes and polymerizes
"CCN(CC)Cc1cc(Nc2ccnc3cc(Cl)ccc23)ccc1O [amodiaquine, reference compound]",Kd,[5],8 ± 1.5 µM
